Experimental data taken from PMC10337234 (Nature chemical biology, 2023).

What was measured:
MCF7 cells = assay: Cell growth inhibition assay; format: cell-based, human; details: MCF7, 5 days, versus (S)-SKBG-1
Procedure, shortened: (§1)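 Cells were seeded at 5,000 per well for 16 h. They were then given 0.1% DMSO or test compound in 0.1% DMSO (threefold dilutions from 50 μM, eight concentrations) until DMSO controls were confluent: 6 d for 22Rv1, 5 d for MCF7, 4 d for HeLa and HT1080. CellTiterGlo was added for 30 min at room temperature and luminescence read. Signals were normalized to DMSO, with four replicate wells per concentration. EC50 came from a four-parameter variable-slope fit.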

22Rv1 cells [1] = assay: RNA-seq of sgControl 22Rv1 cells; format: cell-based, human; details: 20 μM, 4 h, log2 (fold change) < −0.5, Padj < 0.01, versus (S)-SKBG-1 or DMSO
AR-V7 mRNA = assay: QuantiGene assay for AR-V7 mRNA expression in 22Rv1 cells; format: cell-based; details: Homo sapiens, 22Rv1, 6 h, read-out: IC50 for AR-V7 transcript suppression
HeLa cells = assay: Cell growth inhibition assay; format: cell-based, human; details: 4 days, versus (S)-SKBG-1
Procedure, shortened: as §1

NONO C145 [2] = biological target: T1, NONO C145 (Homo sapiens, UniProt Q15233); assay: Cysteine-directed MS-ABPP, engagement of NONO C145 in 22Rv1 cells; format: binding; details: 1 h
T1 sequence (Q15233 1-471): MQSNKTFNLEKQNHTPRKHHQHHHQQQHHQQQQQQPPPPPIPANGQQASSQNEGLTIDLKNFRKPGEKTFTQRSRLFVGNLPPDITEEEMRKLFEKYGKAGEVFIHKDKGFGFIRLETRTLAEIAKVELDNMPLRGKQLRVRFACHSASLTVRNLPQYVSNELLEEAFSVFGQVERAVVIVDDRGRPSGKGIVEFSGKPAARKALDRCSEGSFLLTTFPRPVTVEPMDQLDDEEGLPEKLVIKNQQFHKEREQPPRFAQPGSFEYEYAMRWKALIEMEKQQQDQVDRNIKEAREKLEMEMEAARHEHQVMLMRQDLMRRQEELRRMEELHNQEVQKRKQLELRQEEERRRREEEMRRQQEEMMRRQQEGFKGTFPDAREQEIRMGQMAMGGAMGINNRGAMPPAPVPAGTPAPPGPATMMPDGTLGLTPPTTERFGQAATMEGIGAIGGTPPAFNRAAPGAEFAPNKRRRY
Procedure, shortened: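 22Rv1 cells were seeded at 2 × 10^6 per 10-cm plate and grown for 48 h. They were treated in situ with 20 μM test compound or DMSO for 1 h, then analysed by cysteine-directed MS-ABPP. Engagement was taken from the DMSO versus compound reactivity ratio, capped at 10 and 0.1. Values are means of three independent experiments, counting cysteines quantified in at least two.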

NONO = biological target: T2, NONO (Homo sapiens, UniProt Q15233); assay: Immunofluorescence of NONO nuclear foci in 22Rv1 cells; format: cell-based; details: 20 μM, 1 h to 24 h
T2 sequence (Q15233 1-471): T1 sequence (Q15233 1-471)

HT1080 cells = assay: Cell growth inhibition assay; format: cell-based, human; details: HT1080, 4 days, versus (S)-SKBG-1
Procedure, shortened: as §1

22Rv1 cells [3] = assay: Cell growth inhibition assay; format: cell-based, human; details: 22Rv1, 6 d, versus (S)-SKBG-1
Procedure, shortened: as §1

AR-FL mRNA = assay: QuantiGene assay for AR-FL mRNA expression in 22Rv1 cells; format: cell-based; details: Homo sapiens, 22Rv1, 6 h, read-out: IC50 for AR-FL transcript suppression
NONO C145 [4] = biological target: T1, NONO C145; format: binding
Procedure, shortened: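 HEK293T cells were seeded at 5 × 10^5 overnight and PEI-transfected with FLAG-tagged WT or C145S NONO, or empty vector, for 48 h. Cells were then given test compound or 0.1% DMSO in situ for 2 h, followed by a cysteine-reactive alkyne probe (20 μM, 1 h, 37 °C). Lysates (2 mg ml–1) were click-conjugated to rhodamine/TAMRA-azide and run on SDS-PAGE. The FLAG-NONO band was quantified by in-gel fluorescence. Four independent experiments gave the IC50.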

| SMILES | cell growth effect (MCF7 cells) | number of transcripts substantially and significantly decreased (22Rv1 cells [1]) | IC50 (AR-V7 mRNA) [µM] | cell growth effect (HeLa cells) | inhibition at 20 µM (NONO C145 [2]; read-out: engagement of NONO C145) [%] | formation of subnuclear foci of NONO (NONO) | cell growth effect (HT1080 cells) | cell growth effect (22Rv1 cells [3]) | IC50 (AR-FL mRNA) [µM] | IC50 (NONO C145 [4]) [µM] | engagement of NONO C145 (NONO C145 [2]; 22Rv1 cells, 20 μM) |
| --- | --- | --- | --- | --- | --- | --- | --- | --- | --- | --- | --- |
| COc1ccc(CNC(=O)[C@H]2CN(C(=O)CCl)CCN2S(=O)(=O)c2ccc(OC)cc2)cc1 [(R)-SKBG-1] | stereoselective cell growth impairment | ~ 1,000 transcripts | 2.7 to 5.5 | stereoselective cell growth impairment | > 50 | induced the formation of large subnuclear foci of NONO | stereoselective cell growth impairment | stereoselective cell growth impairment | 2.7 to 5.5 | 5.7 |  |
| COc1ccc(CNC(=O)[C@@H]2CN(C(=O)CCl)CCN2S(=O)(=O)c2ccc(OC)cc2)cc1 [(S)-SKBG-1] |  |  |  |  |  |  |  |  |  |  | not by the inactive controls |
